Results on 21 compounds are retold here after ChEMBL document CHEMBL1287772, “Synthesis and structure-activity relationship of tetrahydropyrazolopyrimidine derivatives--a novel structural class of potent calcium-sensing receptor antagonists” (Bioorg Med Chem, 2010).

The target of series [1] is T1, Extracellular calcium-sensing receptor (Homo sapiens, UniProt P41180).
T1 sequence (P41180 whole entry): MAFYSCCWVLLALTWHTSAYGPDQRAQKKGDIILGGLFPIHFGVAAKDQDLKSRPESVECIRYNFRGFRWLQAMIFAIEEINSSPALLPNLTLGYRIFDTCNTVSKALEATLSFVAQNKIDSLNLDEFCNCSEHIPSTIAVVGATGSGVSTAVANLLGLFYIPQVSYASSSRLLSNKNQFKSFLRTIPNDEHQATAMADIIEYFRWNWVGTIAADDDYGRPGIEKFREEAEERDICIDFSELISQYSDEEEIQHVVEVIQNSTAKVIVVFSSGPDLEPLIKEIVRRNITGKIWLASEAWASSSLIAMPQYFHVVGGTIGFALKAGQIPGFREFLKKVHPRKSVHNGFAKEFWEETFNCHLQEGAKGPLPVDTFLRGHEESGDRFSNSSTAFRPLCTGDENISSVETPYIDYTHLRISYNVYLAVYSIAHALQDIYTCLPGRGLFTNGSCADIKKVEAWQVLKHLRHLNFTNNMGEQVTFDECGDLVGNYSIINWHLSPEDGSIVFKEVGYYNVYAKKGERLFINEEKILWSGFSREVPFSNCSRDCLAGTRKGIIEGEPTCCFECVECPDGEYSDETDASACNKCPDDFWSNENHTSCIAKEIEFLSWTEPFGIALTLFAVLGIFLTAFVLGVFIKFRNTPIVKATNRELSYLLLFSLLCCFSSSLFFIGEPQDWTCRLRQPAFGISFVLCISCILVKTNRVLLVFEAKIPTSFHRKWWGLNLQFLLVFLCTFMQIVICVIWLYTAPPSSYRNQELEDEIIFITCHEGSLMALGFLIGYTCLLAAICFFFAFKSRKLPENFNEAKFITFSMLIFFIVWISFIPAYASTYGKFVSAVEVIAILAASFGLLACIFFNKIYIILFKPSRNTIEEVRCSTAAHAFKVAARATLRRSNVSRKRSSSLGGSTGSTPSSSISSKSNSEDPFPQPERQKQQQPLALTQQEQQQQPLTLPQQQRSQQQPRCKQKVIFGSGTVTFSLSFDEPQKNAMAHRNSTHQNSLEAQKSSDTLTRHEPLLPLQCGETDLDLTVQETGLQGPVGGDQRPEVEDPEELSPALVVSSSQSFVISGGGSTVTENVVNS
Put plainly: Antagonist activity at CaSR expressed in CHO cells assessed as [35S]-GTPgammaS binding by scintillation counting. The series is classed as functional, cell-based.

A short description of series [2]: AUC in Crl:CD(SD) rat at 10 mg/kg, po administered with solubilized reagent. The series is classed as ADME, organism-based. On the set-up: dose 10 mg/kg, route oral. Particulars: plasma. Summed up: (§1)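 Nonfasted male rats, 8 weeks old, n = 3, single oral dose 10 mg/kg. Blood sampled at 0.25, 0.5, 1, 2, 4, 8 and 24 h and spun to plasma. Plasma deproteinized with acetonitrile, supernatant diluted in 0.01 mol/L ammonium acetate, re-centrifuged, assayed by HPLC. Mean ± SD reported.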

Series [3] is described as follows: Mean residence time in Crl:CD(SD) rat at 10 mg/kg, po administered with solubilized reagent. In kind it is ADME, organism-based. On the set-up: dose 10 mg/kg, route oral. Particulars: in vivo. Summed up: as §1
Series [4] is described as follows: Cmax in Crl:CD(SD) rat at 10 mg/kg, po administered with solubilized reagent. Particulars: in vivo. On the set-up: dose 10 mg/kg, route oral. In kind it is ADME, organism-based. In a few lines: as §1
A short description of series [5]: Tmax in Crl:CD(SD) rat at 10 mg/kg, po administered with solubilized reagent. The series is classed as ADME, organism-based. On the set-up: dose 10 mg/kg, route oral. Particulars: in vivo. In a few lines: as §1
Series [6] in a line: Cmax in Crl:CD(SD) rat at 10 mg/kg, po administered with 0.5% methylcellulose suspension. The series is classed as ADME, organism-based. On the set-up: dose 10 mg/kg, route oral. Particulars: in vivo. In a few lines:
as §1

Series [7] can be described thus: Mean residence time in Crl:CD(SD) rat at 10 mg/kg, po administered with 0.5% methylcellulose suspension. In kind it is ADME, organism-based. More on the design: dose 10 mg/kg, route oral. The following applies: in vivo. In a few lines:
as §1

Series [8] can be described thus: AUC in Crl:CD(SD) rat at 10 mg/kg, po administered with 0.5% methylcellulose suspension. The series is classed as ADME, organism-based. More on the design: dose 10 mg/kg, route oral. Particulars: in vivo. Summed up:
as §1

Series [9] in a line: Tmax in Crl:CD(SD) rat at 10 mg/kg, po administered with 0.5% methylcellulose suspension. In kind it is ADME, organism-based. On the set-up: dose 10 mg/kg, route oral. Particulars: in vivo. In a few lines: as §1

What is called IC50 is the concentration needed to halve the response being measured. On to `FC(F)(F)[C@H]1C[C@@H](c2ccccc2)Nc2c(CNC34CC5CC(CC(C5)C3)C4)cnn21`, for which, in series [1], the IC50 was greater than 10000 nM. On the same count and under the same terms, in the case of `CN1c2c(C(=O)NC34CC5CC(CC(C5)C3)C4)cnn2[C@@H](C(F)(F)F)C[C@H]1c1ccccc1` it was greater than 10000 nM; in that of `O=C(NC12CC3CC(CC(C3)C1)C2)c1cnn2c1NCC[C@@H]2C(F)(F)F`, greater than 10000 nM; in that of `CC(C)(C)[C@@H]1C[C@H](C(F)(F)F)n2ncc(C(=O)NC34CC5CC(CC(C5)C3)C4)c2N1`, greater than 10000 nM. Same read-out and setting: in the case of `O=C(OC12CC3CC(CC(C3)C1)C2)c1cnn2c1N[C@H](c1ccccc1)C[C@@H]2C(F)(F)F` it was 97 nM; in that of `O=C(NC12CC3CC(CC(C3)C1)C2)c1cnn2c1N[C@H](c1ccccc1)C[C@@H]2C(F)(F)F`, 40 nM. Same read-out and setting: in the case of `O=C(NC12CC3CC(CC(C3)C1)C2)c1cnn2c1N[C@H](c1ccc(Cl)cc1)C[C@@H]2C(F)(F)F` it was greater than 10000 nM. Broadly, the AUC is the area under the concentration-time curve, a measure of exposure. Read a low AUC as low exposure. In general, MRT refers to the average time that molecules of a dose stay in the body. By Cmax is commonly meant the peak of the concentration-time curve. A word on the Tmax: it is the time from dosing to the highest level. With `CC1(C)C[C@@H](c2ccccc2)Nc2c(C(=O)NC34CC5CC(CC(C5)C3)C4)cnn21`, the values for the AUC in series [2] and in series [8] were 1270 ng·h/mL and 591 ng·h/mL, respectively. Besides, the MRT in [3] worked out at 4.48 h; in series [7], 4.65 h. The IC50 in [1] turned out to be 10 nM. In addition, the results for the Cmax in series [4] and in series [6] were 237 ng/mL and 64 ng/mL, respectively. In addition, the values for the Tmax in [5] and in series [9] were 0.67 h and 1.3 h, respectively. Take `CCc1ccc([C@@H]2C[C@H](C(F)(F)F)n3ncc(C(=O)NC45CC6CC(CC(C6)C4)C5)c3N2)cc1`: the IC50 in [1] is greater than 10000 nM. Still for that read-out and setting: in the case of `COc1ccc([C@@H]2C[C@H](C(F)(F)F)n3ncc(C(=O)NC45CC6CC(CC(C6)C4)C5)c3N2)cc1` it was greater than 10000 nM; in that of `O=C(NC12CC3CC(CC(C3)C1)C2)c1cnn2c1N[C@H](c1ccccc1Cl)C[C@@H]2C(F)(F)F`, 110 nM; in that of `O=C(NC12CC3CC(CC(C3)C1)C2)c1cnn2c1N[C@H](c1ccccc1)CC2`, 5300 nM. As for `C[C@@H]1C[C@H](c2ccccc2)n2ncc(C(=O)NC34CC5CC(CC(C5)C3)C4)c2N1`, the half-inhibitory concentration (IC50) in [1] was greater than 10000 nM. On the same count and under the same terms, in the case of `O=C(NC12CC3CC(CC(C3)C1)C2)c1cnn2c1N[C@H](c1ccccc1)C[C@@H]2c1ccccc1` it was 700 nM; in that of `O=C(NC12CC3CC(CC(C3)C1)C2)c1cnn2c1N[C@H](c1cccc(Cl)c1)C[C@@H]2C(F)(F)F`, 320 nM; in that of `O=C(NC12CC3CC(CC(C3)C1)C2)c1cnn2c1N[C@H](c1ccco1)C[C@@H]2C(F)(F)F`, 400 nM.

Regarding `O=C(Nc1cnn2c1N[C@H](c1ccccc1)C[C@@H]2C(F)(F)F)C12CC3CC(CC(C3)C1)C2`, the IC50 in series [1] was greater than 10000 nM. With `O=C(NC12CC3CC(CC(C3)C1)C2)c1cnn2c(C(F)(F)F)cc(-c3ccccc3)nc12`, the IC50 in [1] is greater than 10000 nM. Same read-out and setting: in the case of `CC1(C)C=C(c2ccccc2)Nc2c(C(=O)NC34CC5CC(CC(C5)C3)C4)cnn21` it was 580 nM; in that of `C[C@H]1C[C@@H](c2ccccc2)Nc2c(C(=O)NC34CC5CC(CC(C5)C3)C4)cnn21`, 76 nM; in that of `O=C(NC12CC3CC(CC(C3)C1)C2)c1cnn2c1N[C@H](c1cccnc1)C[C@@H]2C(F)(F)F`, greater than 10000 nM.
